Assay results collected from several papers.
Protocols differ between the studies behind these lines.
Organism: Staphylococcus aureus

The MIC of `COc1c(N2CC3CCCNC3C2)c(F)cc2c(=O)c(C(=O)OCc3cnc([N+](=O)[O-])s3)cn(C3CC3)c12` (stereo not drawn) is reported as 0.09 µM (microbial growth; ATCC29213).
With `Oc1c(Cl)cc(Cl)cc1-c1[nH]c(Cl)c(Cl)c1Cl` the MIC was 0.29 µM (microbial growth; ATCC29213 MSSA).
`CN[C@H](CC(C)C)C(=O)N[C@H]1C(=O)N[C@@H](CC(N)=O)C(=O)N[C@H]2C(=O)N[C@H]3C(=O)N[C@H](C(=O)N[C@H](C(=O)O)c4cc(O)cc(O)c4-c4cc3ccc4O)[C@H](O)c3ccc(c(Cl)c3)Oc3cc2cc(c3O[C@@H]2O[C@H](CO)[C@@H](O)[C@H](O)[C@H]2O[C@H]2C[C@](C)(N)[C@H](O)[C@H](C)O2)Oc2ccc(cc2Cl)[C@H]1O` has an MBC of 0.67 µM (microbial killing; broth dilution; MRSA; drug-resistant strain).
`CN[C@H](CC(C)C)C(=O)N[C@H]1C(=O)N[C@@H](CC(N)=O)C(=O)N[C@H]2C(=O)N[C@H]3C(=O)N[C@H](C(=O)N[C@H](C(=O)O)c4cc(O)cc(O)c4-c4cc3ccc4O)[C@H](O)c3ccc(c(Cl)c3)Oc3cc2cc(c3O[C@@H]2O[C@H](CO)[C@@H](O)[C@H](O)[C@H]2O[C@H]2C[C@](C)(N)[C@H](O)[C@H](C)O2)Oc2ccc(cc2Cl)[C@H]1O` has an MBC of 1.95 µg/mL (microbial killing; ATCCBAA1717 MRSA).
With `C[C@@H]1CN2c3c(cc4c(N5C(=O)OC[C@@H]5C)noc4c3F)CC3(C(=O)NC(=O)NC3=O)[C@H]2[C@H](C)O1` the MIC was 1 µg/mL (microbial growth; broth dilution; ATCC29213).
The MIC of `COc1c(N2C[C@@H]3CCCN[C@@H]3C2)c(F)cc2c(=O)c(C(=O)O)cn(C3CC3)c12` is reported as 0.07 µM (microbial growth; ATCC29213).
`CO[C@@H]1[C@@H](OC(N)=O)[C@@H](O)[C@H](Oc2ccc3c(O)c(NC(=O)c4ccc(O)c(CC=C(C)C)c4)c(=O)oc3c2C)OC1(C)C` gave an MIC of 0.25 µg/mL (microbial growth; MRSA; drug-resistant strain, clinical isolate).
`C[C@H]1COc2c(N3CCN(C)CC3)c(F)cc3c(=O)c(C(=O)O)cn1c23` has an MBC of 0.48 µg/mL (microbial killing; ATCCBAA1717 MRSA).
`O=c1ccc2nc3ccc(OCc4ccc([N+](=O)[O-])o4)cc3oc-2c1` has an MIC of > 32 µg/mL (microbial growth; 24 h).
